In paper PMC12675685 (Parasitology Research, 2025):
“Also recorded” adds a separate entry of the source. Structures can show the parent of a compound that is named as a salt. Where two headings read alike, the source gives them in different places.

What was measured:
[1] = test system: MDOK cells; experiment: Cytotoxicity on host cells; format: cell-based, sheep; conditions: for toxicity to MDOK cells, relative level: compared among the tested compounds; for IC50: read-out: IC50 in MDOK cells, CCK-8
[2] = test system: Babesia sp. Xinjiang; experiment: Anti-proliferation assay in Babesia sp. Xinjiang; format: cell-based; conditions: for inhibition of BxjG5 growth in vitro, in words: 48, 72 and 96 h; for inhibitory effect on BxjG5 proliferation: concentrations increased to 200 μM, data not shown
Procedure, shortened: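 Monoclonal BxjG5 line grown in RPMI 1640 with 20% FBS and 5% fresh sheep RBCs, 37 °C, humidified 5% CO2. Cultures seeded at 1% parasitemia with serial dilutions in medium (200 μΜ to 0.005 μΜ), run 48, 72 or 96 h, with drug-containing medium renewed every 48 h. DMSO controls (≤0.4%). Parasitemia counted on Giemsa smears (2,000–4,000 RBCs), inhibition taken relative to control, and curves fitted. Three experiments, triplicate wells.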

[3] = test system: Babesia divergens; conditions: cited from earlier work; for IC50: read-out: IC50 on B. divergens, ref Nehrbass-Stuedli et al. [2011]
[4] = test system: Babesia duncani; experiment: In vivo anti-Babesia activity in B. duncani-infected hamsters; design: species or system LVG Golden Syrian Hamsters; conditions: for effect on B. duncani growth in vivo, in words / day post-treatment on which mortality reached 100% / mean parasitemia (parasite burden): furamidine 2 mg/kg bw; for effect on B. duncani growth in vivo, in words: BIX-01294 7.35 mg/kg bw i.p.; for day post-treatment on which mortality reached 100% / mean parasitemia (parasite burden): i.p. daily for five days, BIX-01294 7.35 mg/kg bw
Procedure, shortened: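 Twenty 12-week-old hamsters were infected i.p. with 2,500 B. duncani-infected RBCs and split randomly into four equal groups. Dosing began once parasites appeared on Giemsa smears (parasitemia ≈ 1%): 200 μl i.p. daily for five days of vehicle (DMSO/PBS 1:1), test compounds or diminazene aceturate 20 mg/kg bw. Parasitemia was followed on smears and survival recorded. Groups were compared by one-way ANOVA with Tukey–Kramer.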

[5] = test system: Plasmodium falciparum; conditions: read-out: IC50 against Plasmodium falciparum; ref Malmquist et al. [2012]; cited from earlier work
[6] = test system: Babesia microti; experiment: In vivo anti-Babesia activity in B. microti-infected BALB/c mice; conditions: for effect on B. microti parasite burden in vivo, in words: furamidine 2 mg/kg bw, BIX-01294 10 mg/kg bw, DA 30 mg/kg bw i.p.
[7] = In vivo safety evaluation of furamidine in healthy BALB/c mice; conditions: 2 mg/kg bw i.p. daily for 5 consecutive days
Procedure, shortened: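 Healthy female BALB/c mice, 6–8 weeks old (n = 5/group), received vehicle (DMSO/PBS) or test compound i.p. daily for 5 days. Clinical signs were checked twice daily and weight each morning before dosing. Blood was taken retro-orbitally under isoflurane 24 h after the last dose: EDTA-K2 blood for haematology, serum for biochemistry. Livers were fixed in 4% paraformaldehyde and stained with H&E.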

[8] = test system: B. microti; conditions: ref Nehrbass-Stuedli et al. [2011], cited from earlier work
[9] = Babesia, 48 h, read-out: IC50 in Babesia sp. Xinjiang
[10] = Babesia, 72 h, read-out: IC50 in Babesia sp. Xinjiang
[11] = Babesia, 96 h, read-out: IC50 in Babesia sp. Xinjiang
[12] = Babesia, 96 h, read-out: IC50 on BxjG5 growth

Structure (SMILES): Nc1ncnc2c1ncn2[C@@H]1O[C@H](C[C@@H](N)CC[C@H](N)C(=O)O)[C@@H](O)[C@H]1O [Sinefungin]
- inhibition rate on MDOK cells ([1]; concentrations increased to 100 μM): < 30%
- IC50 [2, 9]: 2.14 ± 0.07 µM
- IC50 [2, 10]: 2.25 ± 0.34 µM
- IC50 [2, 11]: 2.89 ± 1.1 µM

Structure (SMILES): CCCc1cc(C)[nH]c(=O)c1CNC(=O)c1cc(-c2ccc(N3CCN(C(C)C)CC3)nc2)cc2c1cnn2C(C)C [UNC-1999]
- inhibition rate on MDOK cells ([1]; concentrations exceeded 10 μM): greater than 70%
- IC50 [2, 9]: 5.15 ± 1.31 µM
- IC50 [2, 10]: 3.88 ± 1 µM
- IC50 [2, 11]: 4.7 ± 1.03 µM

Structure (SMILES): Cc1cn(CCN2CCN(c3ccccc3-c3cc(C#N)cc(C(=O)NCCCN4CCCC4)c3)CC2)c2ccccc12 [LLY-507]
- inhibition rate on MDOK cells ([1]; concentrations exceeded 10 μM): greater than 70%
- IC50 [2, 9]: 4.02 ± 0.74 µM
- IC50 [2, 10]: 3.25 ± 0.46 µM
- IC50 [2, 11]: 2.58 ± 0.63 µM

Structure (SMILES): COc1cc2nc(N3CCCN(C)CC3)nc(NC3CCN(Cc4ccccc4)CC3)c2cc1OC [BIX-01294]
- inhibitory activity against B. divergens in vitro, in words ([3]; ref Vanheer and Kafsack [2021]): moderate inhibitory activity
- effect on B. duncani growth in vivo, in words [4]: did not appear to inhibit Babesia growth in vivo
- day post-treatment on which mortality reached 100% [4]: 2 days
- mean parasitemia (parasite burden) [4]: approximately 20%
- IC50 [5]: 75 ± 36 nM
- IC50 [2, 9]: 0.47 ± 0.1 µM
- IC50 [2, 10]: 0.35 µM
- IC50 [2, 11]: 0.29 µM
- IC50 [2, 12]: 0.29 to 0.47 µM
- effect on B. microti parasite burden in vivo, in words [6]: did not appear to inhibit Babesia growth in vivo

Structure (SMILES): N=C(N)c1ccc(-c2ccc(-c3ccc(C(=N)N)cc3)o2)cc1 [Furamidine]
- IC50 ([3]; strain 1903): 36.8 nM
- IC50 ([3]; strain 4201): 35.8 nM
- toxicity to MDOK cells, relative level [1]: intermediate levels
- IC50 ([1]; 24 h): 98.81 ± 0.6 µM
- IC50 ([1]; 48 h): 45.36 ± 0.43 µM
- IC50 ([1]; 72 h): 43.01 ± 0.24 µM
- effect on B. duncani growth in vivo, in words [4]: effectively inhibited the growth; also recorded: did not completely eliminate parasites
- day post-treatment on which mortality reached 100% [4]: 6 days
- mean parasitemia (parasite burden) [4]: less than 10%
- body weight gain versus vehicle control [7]: no significant difference
- hematological and biochemical analyses versus vehicle control [7]: no significant differences
- liver histopathology (H&E) [7]: appeared normal
- inhibition of BxjG5 growth in vitro, in words [2]: effectively inhibit BxjG5 growth in vitro at nanomolar concentrations
- IC50 [2, 9]: 0.03 µM
- IC50 ([2]; Babesia, read-out: IC50 on BxjG5): 0.02 µM
- complete suppression of parasitemia up to day ([6]; furamidine 2 mg/kg): 50 dpi
- day posttreatment on which parasitemia peaked ([6]; furamidine 2 mg/kg bw i.p.): 3 days
- complete suppression of parasites through ([8]; 3.125 mg/kg): 13 days
- anti-parasite activity in B. microti-infected NMRI mouse model, in words ([8]; 25 mg/kg): totally cure

Structure (SMILES): CCN(CC)Cc1cc(Nc2ccnc3cc(Cl)ccc23)ccc1O [Amodiaquine]
- toxicity to MDOK cells, relative level [1]: intermediate levels
- IC50 [2, 9]: 33.2 ± 2.19 µM
- IC50 [2, 10]: 23.9 ± 1.47 µM
- IC50 [2, 11]: 26.6 ± 1.49 µM
- IC50 [2, 12]: ~26 µM

Structure (SMILES): O=C([C@@H](Cc1cccc(C(F)(F)F)c1)NS(=O)(=O)c1cc(F)c2c(c1)CCNC2)N1CCCC1 [PFI-2 hydrochloride]
- IC50 [2, 9]: 16.5 ± 0.86 µM
- IC50 [2, 10]: 10.7 ± 0.82 µM
- IC50 [2, 11]: 17.5 ± 1.09 µM

Structure (SMILES): CN1C(=O)[C@@]23C[C@]4([C@]56C[C@@]78SS[C@@](CO)(C(=O)N7[C@H]5Nc5ccccc56)N(C)C8=O)c5ccccc5N[C@@H]4N2C(=O)[C@]1(CO)SS3 [Chaetocin]
- inhibition rate on MDOK cells ([1]; concentrations exceeded 10 μM): greater than 70%
- IC50 [2, 9]: > 200 µM
- IC50 [2, 10]: > 200 µM
- IC50 [2, 11]: > 200 µM
- inhibitory effect on BxjG5 proliferation [2]: did not observe any obvious inhibitory effect

Structure (SMILES): CCCc1cc(C)[nH]c(=O)c1CNC(=O)c1cc(-c2ccnc(N3CCN(C)CC3)c2)cc2c1cnn2C(C)C [GSK343]
- IC50 [2, 9]: 7.25 ± 0.75 µM
- IC50 [2, 10]: 6.88 ± 0.51 µM
- IC50 [2, 11]: 7.04 ± 0.56 µM

Structure (SMILES): CCOCC1(COCC)CCC(c2[nH]ncc2CN(C)CCNC)CC1.Cl.Cl.Cl [GSK3368715]
- IC50 ([1]; 24 h): > 100 µM
- IC50 ([1]; 48 h): > 100 µM
- IC50 ([1]; 72 h): > 100 µM
- inhibitory effect on BxjG5 proliferation [2]: did not observe any obvious inhibitory effect
- IC50 ([2]; read-out: IC50 in Babesia sp. Xinjiang, 48 h incubation, BxjG5): > 200 µM
- IC50 ([2]; read-out: IC50 in Babesia sp. Xinjiang, 72 h incubation, BxjG5): > 200 µM
- IC50 ([2]; read-out: IC50 in Babesia sp. Xinjiang, 96 h incubation, BxjG5): > 200 µM

Structure (SMILES): CC(=O)NCC(=O)O.CC(=O)NCC(=O)O.N=C(N)c1ccc(N=NNc2ccc(C(=N)N)cc2)cc1 [DA, Diminazene Aceturate]
- deaths until day 43 posttreatment ([4]; DA 20 mg/kg bw i.p. daily for five days): 0/4
- effect on B. microti parasite burden in vivo, in words [6]: effectively decreased the parasite burden

Structure (SMILES): O=C(Nc1cccc(C2=NCCN2)c1)Nc1cccc(C2=NCCN2)c1 [Imidocarb dipropionate]
- toxicity to MDOK cells, relative level [1]: intermediate levels
- inhibition of BxjG5 growth in vitro, in words [2]: effectively inhibit BxjG5 growth in vitro at nanomolar concentrations
- IC50 [2, 10]: 0.03 µM
- IC50 [2, 11]: 0.02 µM
